Measurements reported in ChEMBL document CHEMBL3108700, “Designing anti-inflammatory drugs from parasitic worms: a synthetic small molecule analogue of the Acanthocheilonema viteae product ES-62 prevents development of collagen-induced arthritis” (J Med Chem, 2013).
Activity calls are given as the source filed them. Unless noted, no cut-off for these calls is given here.

Tests used:
TLR2/TLR6 (Mus musculus) [1] = target: T1, TLR2/TLR6 (Mus musculus) (UniProt Q9QUN7+Q9EPW9); assay: Inhibition of TLR2/6 in BALB/c mouse BMDM assessed as downregulation of BLP-stimulated IL-12p40 level at 5 ug/ml preincubated for 18 hrs followed by BLP challenge measured after 24 hrs by ELISA relative to control; assay type: protein-complex assay
How it was run: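 BALB/c male bone marrow macrophages were differentiated 7 days with L929 supernatant (≥99% CD11b+/F4/80+). Cells were plated at 2 × 10^5/well in triplicate, rested overnight, and given compounds at 5 μg/mL for 18 h. They were then stimulated with 100 ng/mL S. minnesota LPS, 10 ng/mL Pam3CSK4 (BLP) or 0.01 μM CpG for 24 h. Supernatant IL-12p40 and IL-6 were measured by ELISA (sensitivity 16 pg/mL).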

Mus musculus [2] = species: Mus musculus; assay: Inhibition of TLR4/IL-1R in BALB/c mouse BMDM assessed as downregulation of LPS-stimulated MyD88 protein expression at 1 ug/mL after 20 hrs by Western blotting analysis relative to control
How it was run: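 Bone marrow macrophages were treated 20 h with medium, compound (1 or 5 μg/mL) or LPS (100 ng/mL) and lysed in modified RIPA buffer. Protein (30 μg) was separated on Bis-Tris gels, and MyD88 and GAPDH were detected by Western blot with ECL. Densitometric MyD88:GAPDH ratio was normalized to the RPMI value, from six analyses.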

Mus musculus [3] = species: Mus musculus; assay: Inhibition of TLR4/IL-1R in BALB/c mouse BMDM assessed as downregulation of LPS-stimulated MyD88 expression at 5 ug/mL preincubated for 2 hrs followed by LPS challenge measured after 18 hrs by flow cytometric analysis (reference value: 127%); values are per cent of control
Mus musculus [4] = assay: Antiinflammatory activity in DBA/1 mouse collagen-induced arthritis model assessed as reduction in number of PMA/ionomycin-stimulated CD8+ T cells expressing IFNgamma at 50 ug/kg, sc administered 2 days prior to collagen challenge continued till day 21 post collagen challenge by flow cytometric analysis relative to control; assay type: functional, organism-based; conditions: T-cell
How it was run: (§1)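 CIA mice given test agent (1 μg/dose) or PBS subcutaneously on days −2, 0 and 21. Draining lymph node cells (10^6/mL) in complete RPMI were stimulated ± 50 ng/mL PMA plus 500 ng/mL ionomycin, with 10 μg/mL brefeldin A for 5 h at 37 °C. Cells were surface-stained for CD4, CD8 and γδ, fixed and permeabilized, then stained for intracellular IFNγ and IL-17A. Gating used isotype controls. Cell numbers per individual mouse; naive n = 7, treated groups n = 13.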

[5] = target: T2, Toll-like receptor 4 (Mus musculus) (UniProt Q9QUK6); assay: Inhibition of TLR4 in ovalbumin pulsed C57BL/6 mouse BMDC co-cultured with OT-2 CD4+ T cells assessed as reduction of LPS-induced IL-17 production at 5 ug/mL after 3 days by ELISA; assay type: cell-based; conditions: T-cell
T2 sequence (whole entry): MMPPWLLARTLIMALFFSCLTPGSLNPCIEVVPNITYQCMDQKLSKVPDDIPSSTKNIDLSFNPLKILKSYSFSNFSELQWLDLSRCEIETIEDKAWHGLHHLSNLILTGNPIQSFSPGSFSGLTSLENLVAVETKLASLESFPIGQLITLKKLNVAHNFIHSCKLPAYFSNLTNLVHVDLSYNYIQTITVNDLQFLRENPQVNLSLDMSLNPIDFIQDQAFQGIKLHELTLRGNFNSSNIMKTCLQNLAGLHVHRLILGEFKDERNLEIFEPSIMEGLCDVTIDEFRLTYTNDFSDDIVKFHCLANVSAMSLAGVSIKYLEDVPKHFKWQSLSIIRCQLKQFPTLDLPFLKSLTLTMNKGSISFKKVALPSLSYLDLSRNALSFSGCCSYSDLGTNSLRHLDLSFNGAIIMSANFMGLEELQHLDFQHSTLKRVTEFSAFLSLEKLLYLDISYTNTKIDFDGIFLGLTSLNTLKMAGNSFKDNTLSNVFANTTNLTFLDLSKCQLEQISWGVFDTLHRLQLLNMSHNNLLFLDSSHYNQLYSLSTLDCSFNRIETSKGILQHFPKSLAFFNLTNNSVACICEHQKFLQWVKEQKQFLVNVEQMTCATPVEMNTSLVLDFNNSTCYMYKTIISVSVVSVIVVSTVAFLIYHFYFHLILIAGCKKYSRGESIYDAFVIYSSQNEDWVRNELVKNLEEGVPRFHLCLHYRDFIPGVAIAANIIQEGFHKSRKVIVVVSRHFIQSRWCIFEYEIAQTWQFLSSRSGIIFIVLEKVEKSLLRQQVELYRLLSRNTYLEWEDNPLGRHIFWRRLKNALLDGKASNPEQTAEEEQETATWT
How it was run: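 C57BL/6 bone marrow DCs ± compound (5 μg/mL) were treated ± LPS, pulsed with OVA peptide, and cocultured 3 days with naive OT-II CD4+ T cells. IL-17A was measured by ELISA. Responses were normalized to the LPS response at 10, 100 and 300 nM OVA. Values are mean ± SEM, pooled from four experiments.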

[6] = target: T2, Toll-like receptor 4 (Mus musculus); assay: Inhibition of TLR4-mediated NFkappaB p65 activation in LPS-stimulated BALB/c mouse BMDM at 5 ug/ml preincubated for 18 hrs followed by LPS challenge measured after 1 hr by TransAM ELISA
How it was run: (§2)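 Bone marrow macrophages (4 × 10^6/well) had their medium changed after 24 h, were pretreated with compounds at 5 μg/mL for 18 h, then stimulated for 1 h with 100 ng/mL LPS, 10 ng/mL BLP or 1 μM CpG. Activated NFκB p65 in nuclear extracts was measured by TransAM ELISA in duplicate.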

Mus musculus [7] = assay: Antiinflammatory activity in DBA/1 mouse collagen-induced arthritis model assessed as reduction of disease incidence at 50 ug/kg, sc administered 2 days prior to collagen challenge continued till day 21 post collagen challenge; assay type: functional, organism-based
How it was run: (§3)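 Collagen-induced arthritis mice were dosed subcutaneously (1 μg/dose) or given PBS on days −2, 0 and 21. Arthritis was scored clinically and hind paw width measured. Incidence was the % of mice with severity score ≥2 (cumulative) or ≥4 (high score). Results are mean ± SEM. Scores n = 13 per group, pooled from two experiments; paw width n = 7, from a single experiment.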

TLR2/TLR6 (Mus musculus) [8] = target: T1, TLR2/TLR6 (Mus musculus); assay: Inhibition of TLR2/6-mediated NFkappaB p65 activation in BLP-stimulated BALB/c mouse BMDM at 5 ug/ml preincubated for 18 hrs followed by BLP challenge measured after 1 hr by TransAM ELISA; assay type: protein-complex assay; how it was run: as §2
Mus musculus [9] = assay: Antiinflammatory activity in DBA/1 mouse assessed as reduction in number of PMA/ionomycin-stimulated gammadelta+ T cells expressing IL-17 at 50 ug/kg, sc administered 2 days prior to collagen challenge continued till day 21 post collagen challenge by flow cytometric analysis relative to control; assay type: functional, organism-based; conditions: T-cell; how it was run: as §1
Mus musculus [10] = assay: Antiinflammatory activity in DBA/1 mouse collagen-induced arthritis model assessed as reduction of disease scores at 50 ug/kg, sc administered 2 days prior to collagen challenge continued till day 21 post collagen challenge; assay type: functional, organism-based; how it was run: as §3
BMDC = assay: Antiinflammatory activity in mouse BMDC assessed as downregulation of TLR4 expression; assay type: functional

For `CN(C)CCS(=O)(=O)Cc1ccc(Br)cc1`, the inhibition (TLR2/TLR6 (Mus musculus) [1]) was “Active”, the fold change (FC) (Mus musculus [2]) was 1.09 and the residual activity (Mus musculus [3]) was 95.7%. The Activity (Mus musculus [4]) was “Active”, the inhibition [5] was “Active” and the inhibition [6] was “Active”. For the same compound, the Activity (Mus musculus [7]) was “Active”, the inhibition (TLR2/TLR6 (Mus musculus) [8]) was “Active” and the Activity (Mus musculus [9]) was “Active”. For the same compound, the Activity (Mus musculus [10]) was “Active” and the Activity (BMDC) was “inactive”.
